Sampled rows, rich in hits. Any-hit rate of the full collection: about 3.3%.
DENV2 CPE rescue – DENV2-induced cell death inhibition; DENV2-infected cells, cytopathic effect rescue, plate reader; CPE inhibition, % at 9.99 µM; 1.7% of 350,000 active; AID 651640; in the data active = CPE inhibition above about 20%, passing the limit was not always enough; tested in BHK-21 cells;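 note: 0% = median of neutral control wells and 100% = median of positive control wells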
E-sel inducer – E-selectin induction on HUVECs | P16581 | HUVEC E-selectin immunofluorescence imaging; normalized: neutral wells 0, TNF-alpha wells 100 | activation, % at 7.58 µM | 0.37% of 260,000 active | AID 686992;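 active = mean E-selectin-positive cell signal at least 10% of the positive control, reached in at least 60% of replicates, without over 20% cell loss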
Target sequence (P16581 whole entry, looked up): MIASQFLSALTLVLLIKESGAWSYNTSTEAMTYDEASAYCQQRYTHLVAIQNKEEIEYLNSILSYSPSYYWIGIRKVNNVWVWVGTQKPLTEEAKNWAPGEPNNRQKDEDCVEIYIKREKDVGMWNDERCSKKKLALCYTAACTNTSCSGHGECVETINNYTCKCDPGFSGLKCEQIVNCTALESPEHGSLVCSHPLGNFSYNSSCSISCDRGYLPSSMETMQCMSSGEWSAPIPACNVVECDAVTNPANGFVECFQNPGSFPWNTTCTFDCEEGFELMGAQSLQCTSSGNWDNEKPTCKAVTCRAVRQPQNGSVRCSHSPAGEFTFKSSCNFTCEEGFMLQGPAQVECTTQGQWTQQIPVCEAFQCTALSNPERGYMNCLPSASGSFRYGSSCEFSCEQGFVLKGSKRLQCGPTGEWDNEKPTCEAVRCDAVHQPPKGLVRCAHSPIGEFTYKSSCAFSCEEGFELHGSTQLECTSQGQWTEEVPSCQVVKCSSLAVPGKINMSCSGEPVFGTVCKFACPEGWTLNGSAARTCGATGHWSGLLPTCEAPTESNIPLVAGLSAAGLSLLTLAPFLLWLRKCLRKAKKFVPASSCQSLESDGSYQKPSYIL
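Assay system: HUVEC, human umbilical vein endothelial cells / Amount: 3,000 HUVEC/well / Controls: TNF-alpha positive control, DMSO neutral control / Compound dosing: single concentration / Medium: EGM-2 over gelatin coat / Evaluation: percent E-selectin-positive cells / Signal: immunofluorescence imaging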
FGF22 binding – FGF22 (human) thermal shift binding | activity (Tm shift, normalised), % at 9.99 µM | recombinant FGF22 thermal shift, SYPRO orange fluorescence; percent of sucrose octasulfate shift, DMSO zero | 1.5% of 340,000 active | Q9HCT0 | AID 651658;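 active = mean Tm shift, scaled 0 neutral to 100 positive control, at about 1.3% or above, every replicate too, limit read from the data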
PglD DTNB – inhibitors of Campylobacter jejuni PglD acetyltransferase. inhibition, % at 12.5 µM. 0.098% of 360,000 active. purified PglD enzyme, DTNB colorimetric CoA detection; in the data active = inhibition above about 16%, passing the limit was not always enough
C2C12 statin – protects C2C12 myotubes from simvastatin toxicity; 0.78% of 330,000 active; ATP luminescence, 48 h; scaled: DMSO 0, geranylgeraniol control 100; rescue of ATP level, % at 7.49 µM;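 active = mean ATP rescue above about 67%, or every replicate alone reaching that limit, limit read from the data, passing the limit was not always enough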;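 note: myotubes were challenged with 10 µM simvastatin during compound exposure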
Xi reactivation – activators of X-chromosome reactivation in mouse fibroblasts | 0.055% of 360,000 active | XiGFP mouse fibroblasts, % GFP-positive cells imaging, 3 d; cells co-treated with 5-aza-dC sensitizer; scaled so ellipticine positive control = 100% | activation, % at 7.58 µM | AID 743238;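 active = mean normalized replicate activation at least 10% and every replicate at or above 10%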;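 note: 0% = median of on-plate neutral control wells and 100% = ellipticine 6 µM median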
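Assay system: SV40-immortalized XiGFP fibroblast cells, line 68-5-11; buffer or medium: DMEM plus 5-aza-dC sensitizer; compound: one concentration, pinned; timing: compounds 3 days, fix/stain 15 min at room temperature; benchmarks: positive control ellipticine, 6 µM final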
The depositor's hits bear a star; ? = inconclusive; nt = not tested or not shown.

SMILES | DENV2 CPE rescue | E-sel inducer | FGF22 binding | PglD DTNB | C2C12 statin | Xi reactivation
COc1ccc(CN(C)C[C@@H]2Oc3ccc(NS(C)(=O)=O)cc3C(=O)N([C@@H](C)CO)C[C@H]2C)cc1 | 10 | -9 | 0 | 2 | 0 | 0
CCOc1cc(N2CCOCC2)c(OCC)cc1NC(=O)c1ccc(C)cc1 | 3 | 1 | 0 | nt | nt | 0
Cc1ccccc1-n1cnnc1SCC(=O)Nc1cccnc1Cl | nt | 2 | 0 | nt | nt | 0
O=c1ccc(-c2ccc(S(=O)(=O)Nc3cccc(Br)c3)o2)n[nH]1 | 27* | nt | 0 | nt | 1 | 0
C#CCOCCOCCOCCNc1nc(N2CCOCC2)nc(N2CCN(C(=O)[C@H](Cc3ccc(O)cc3)n3cc([C@@H](N)CC(C)C)nn3)CC2)n1 | 20* | 0 | 0 | 2 | 3 | 0
COc1ccc(NC(=O)N(C)C[C@@H]2Oc3c(NC(=O)Nc4ccc5c(c4)OCO5)cccc3C(=O)N([C@@H](C)CO)C[C@H]2C)cc1 | 3 | nt | 0 | 6 | 1 | 0
COc1ccc2oc(=O)c(-c3nnc(NCc4ccco4)s3)cc2c1 | nt | nt | nt | -2 | 103* | nt
C[C@H](NC(=O)C[C@@H]1CC[C@@H]2[C@H](COC[C@@H](O)CN2C(=O)Nc2ccccc2)O1)c1ccccc1 | 7 | 0 | 0 | 2 | -15 | 0
CC(C)NC(=O)N(C)C[C@@H]1Oc2ccc(NS(=O)(=O)c3ccc(Cl)cc3)cc2CC(=O)N([C@@H](C)CO)C[C@H]1C | ? | 3 | 0 | 2 | -2 | 0
CC(NC(=O)COC(=O)CCc1nc2ccccc2c(=O)[nH]1)c1ccccc1 (stereo not given) | 3 | 49* | 0 | 2 | 7 | 0
C/C(=N\Nc1ncnc2sc(C)c(C)c12)c1ccccn1 | -5 | nt | 0 | -2 | -378 | 85*
C[C@@H]1CCCCO[C@H](CN(C)S(=O)(=O)c2ccccc2)[C@@H](C)CN([C@@H](C)CO)C(=O)c2cc(NC(=O)NC3CCCCC3)ccc2O1 | -1 | 0 | 0 | -3 | nt | 0
CCCCCCCNC(=O)C1(CC2CC(c3ccc(Cl)cc3)=NO2)CCN(C(=O)OC(C)(C)C)CC1 (stereo not given) | 0 | nt | 0 | -1 | 121* | 0
CC(C)NC(=O)N[C@H]1CC[C@H](CCNC(=O)C2CCC2)O[C@@H]1CO | -4 | -1 | 0 | 0 | -3 | 0
C[C@H](CO)N1C[C@H](C)[C@H](CN(C)Cc2ccc(C(F)(F)F)cc2)Oc2ccc(NC(=O)CCN3CCOCC3)cc2C1=O | 1 | -9 | 0 | 9 | 10 | -1
Cn1c(C2=C(O)CN(c3ccccc3)C2=N)nc2ccccc21 | -3 | nt | 44* | nt | nt | 0
CC1CCCCN1C(=O)CCc1nnc(Cc2c[nH]c3ccccc23)o1 (stereo not given) | 4 | nt | 44* | nt | nt | 0
CC1CCCCN1C(=O)COC(=O)Cc1c[nH]c2ccccc12 (stereo not given) | 0 | 0 | 43* | 3 | -6 | 0
COCC(=O)N1CCCCN2[C@H](C1)[C@@H](c1ccc(C#Cc3ccccc3)cc1)[C@@H]2CO | 28* | 0 | 0 | 3 | 3 | 0
C[C@H](CO)N1C[C@H](C)[C@H](CN(C)Cc2ccncc2)Oc2ccc(NC(=O)Cc3ccccc3)cc2CC1=O | 0 | 14 | 0 | 4 | -6 | 0
O=C1CNC(=O)/C(=C/c2cccs2)N1 | -3 | nt | 43* | nt | nt | 0
COCCN(C(=O)/C=C/c1ccccc1)c1c(N)n(Cc2ccccc2)c(=O)[nH]c1=O | -1 | 5 | 43* | nt | nt | 0
CCN(C[C@@H]1[C@@H](c2ccccc2)[C@@H](CO)N1C(C)=O)C(=O)NC(C)C | 7 | 0 | 0 | -3 | 8 | 0
COc1ccc(NC(=O)N2CC[C@@H]3[C@@H](CO)N(C)c4ccc(Br)cc4[C@@H]32)cc1 | 54* | 0 | 0 | 1 | -12 | 0
COCC(=O)Nc1ccc2c(c1)OC[C@H](C)NC[C@@H](C)[C@@H](OC)CN(C)C2=O | 24* | 0 | 0 | -2 | 7 | 0
SMILES | DENV2 CPE rescue | E-sel inducer | FGF22 binding | PglD DTNB | C2C12 statin | Xi reactivation
O=C(CC(=O)c1cccc([N+](=O)[O-])c1)Nc1ccccc1Cl | 7 | nt | 44* | nt | nt | 0
O=C(CN1CCOCC1)N1CCCCN2[C@@H](CO)[C@@H](c3ccc(-c4ccccc4F)cc3)[C@@H]2C1 | ? | 0 | 0 | -6 | -13 | 0
CN(C)CC(=O)N1[C@H](C#N)[C@H](c2ccc(C#CC3CCCC3)cc2)[C@H]1CO | 1 | 0 | 0 | 1 | 5 | 0
Cc1[nH]nc2c1C(c1cccs1)C1=C(CCCC1=O)N2 (stereo not given) | 2 | 1 | 43* | nt | nt | 0
COc1ccc(C(=O)NCCNc2nc3c(C)cccc3cc2C#N)cc1 | 3 | 0 | 0 | -4 | -3 | 0
C[C@@H]1CN([C@@H](C)CO)C(=O)c2cccc(NC(=O)NC3CCCCC3)c2O[C@@H]1CN(C)S(=O)(=O)c1ccc(Cl)cc1 | 16 | 0 | 0 | -5 | 1 | 0
COc1cccc(CN2[C@@H]3CN(C(=O)c4ccncc4)c4ccccc4[C@@H]3[C@@H]2CO)c1 | 21* | 0 | -1 | 1 | 5 | 0
COc1cccc(C(=O)N2C[C@@H]3[C@H](c4ccccc42)[C@@H](CO)N3Cc2ccccc2Cl)c1 | 10 | 1 | 0 | 0 | 4 | 0
Cc1ccc(S(=O)(=O)N2CCN(C(=O)CNC(=O)c3ccc(Cl)cc3)CC2)cc1 | 0 | 0 | 44* | 2 | -7 | 0
O=C(O)CNC(=O)c1ccccc1Br | -6 | 5 | 43* | nt | nt | 0
CN(CC(=O)Nc1ccc2c(c1)OCO2)CC(=O)Nc1ccc(F)c(F)c1F | -4 | nt | 0 | -2 | 7 | 0
CCCNC(=O)N1C[C@@H](C)[C@H](OC)CN(C)C(=O)c2cc(NC(=O)C3CCC3)ccc2OC[C@H]1C | nt | 0 | nt | nt | -2 | 0
